Laboratory results as given in ChEMBL document CHEMBL3808334, “Synthesis and in vitro evaluation of novel triazine analogues as anticancer agents and their interaction studies with bovine serum albumin” (Eur J Med Chem, 2016).

Assays:
[1] = Growth inhibition of human BT549 cells assessed as cell growth at 10^-4 M incubated for 48 hrs by sulforhodamine B assay; format: functional; conditions: BT-549, 48 h, read-out: Activity
In short: (§1)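 Five-dose assay: five concentrations from 10-fold or ½-log serial dilutions. Cells are plated at 5,000–40,000 per well according to doubling time, grown 24 h, then exposed 48 h at 37 °C, 5% CO₂. Fixed with cold 50% TCA (final addition) for 60 min at 4 °C and stained with 0.4% SRB in 1% acetic acid. Bound dye is solubilized in 10 mM Tris base and read at 515 nm. GI₅₀ is where [(Ti−Tz)/(C−Tz)]×100 = 50, with a time-zero plate as Tz.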

[2] = system: A549; experiment: Growth inhibition of human A549/ATCC cells incubated for 48 hrs by sulforhodamine B assay; format: functional; conditions: A549, 48 h; in short: as §1
[3] = Growth inhibition of human COLO205 cells incubated for 48 hrs by sulforhodamine B assay; format: functional; conditions: COLO 205, 48 h
In short: (§2)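 Cells seeded at 5,000–40,000/well according to doubling time and preincubated 24 h at 37 °C, 5% CO2. Time-zero plates were TCA-fixed. DMSO concentrate was diluted in medium with 50 µg/ml gentamicin to give five concentrations (10-fold or ½ log steps), then exposed 48 h. Cells were TCA-fixed, stained with 0.4% SRB and read at 515 nm. Percent growth was taken against time-zero and control; GI50, TGI and LC50 derived.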

[4] = Growth inhibition of human UO31 cells assessed as cell growth at 10^-8 M incubated for 48 hrs by sulforhodamine B assay; format: functional; conditions: UO-31, 48 h, read-out: Activity
[5] = Growth inhibition of human RPMI8226 cells assessed as cell growth at 10^-7 M incubated for 48 hrs by sulforhodamine B assay; format: functional; conditions: RPMI-8226, 48 h, read-out: Activity
[6] = Growth inhibition of human HL-60(TB) cells assessed as cell growth at 10^-4 M incubated for 48 hrs by sulforhodamine B assay; format: functional; conditions: HL-60, 48 h, read-out: Activity
In short: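 Cells plated at 5,000–40,000/well according to doubling time and preincubated 24 h at 37 °C, 5% CO₂, with time-zero plates TCA-fixed. Drugs were kept as DMSO concentrates at 400× the top concentration and diluted in medium with 50 µg/ml gentamicin. Five 10-fold or ½-log dilutions were run for 48 h, followed by SRB staining and A515. Percent growth = (Ti−Tz)/(C−Tz)×100, or (Ti−Tz)/Tz×100 when Ti<Tz.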

[7] = system: EKVX; experiment: Growth inhibition of human EKVX cells assessed as cell growth at 10^-4 M incubated for 48 hrs by sulforhodamine B assay; format: functional; conditions: read-out: Activity; in short: as §2
[8] = system: SK-MEL-28; experiment: Growth inhibition of human SK-MEL-28 cells assessed as cell growth at 10^-7 M incubated for 48 hrs by sulforhodamine B assay; format: functional; conditions: SK-MEL-28, 48 h, read-out: Activity
[9] = system: U-251; experiment: Growth inhibition of human U251 cells assessed as cell growth at 10^-4 M incubated for 48 hrs by sulforhodamine B assay; format: functional; conditions: U-251, 48 h, read-out: Activity
[10] = system: M14; experiment: Growth inhibition of human M14 cells assessed as cell growth at 10^-4 M incubated for 48 hrs by sulforhodamine B assay; format: functional; conditions: M14, 48 h, read-out: Activity
[11] = system: SK-MEL-5; experiment: Growth inhibition of human SK-MEL-5 cells assessed as cell growth at 10^-4 M incubated for 48 hrs by sulforhodamine B assay; format: functional; conditions: SK-MEL-5, 48 h, read-out: Activity
[12] = Growth inhibition of human OVCAR8 cells assessed as cell growth at 10^-4 M incubated for 48 hrs by sulforhodamine B assay; format: functional; conditions: OVCAR-8, 48 h, read-out: Activity
[13] = system: A498; experiment: Growth inhibition of human A498 cells assessed as cell growth at 10^-4 M incubated for 48 hrs by sulforhodamine B assay; format: functional; conditions: A498, 48 h, read-out: Activity; in short: as §1
[14] = Growth inhibition of human LOXIMVI cells assessed as cell growth at 10 uM incubated for 48 hrs by sulforhodamine B assay; format: functional; conditions: LOX IMVI, read-out: Activity
[15] = system: NCI/ADR-RES; experiment: Growth inhibition of human NCI/ADR-RES cells assessed as cell growth at 10 uM incubated for 48 hrs by sulforhodamine B assay; format: functional; conditions: read-out: Activity
[16] = system: MCF7; experiment: Growth inhibition of human MCF7 cells assessed as cell growth at 10 uM incubated for 48 hrs by sulforhodamine B assay; format: functional; conditions: MCF7, 48 h, read-out: Activity
[17] = Growth inhibition of human Caki1 cells assessed as cell growth at 10^-7 M incubated for 48 hrs by sulforhodamine B assay; format: functional; conditions: CAKI-1, 48 h, read-out: Activity; in short: as §2
[18] = Growth inhibition of human RXF393 cells assessed as cell growth at 10^-7 M incubated for 48 hrs by sulforhodamine B assay; format: functional; conditions: RXF 393, 48 h, read-out: Activity
[19] = system: T47D; experiment: Growth inhibition of human T47D cells assessed as cell growth at 10^-7 M incubated for 48 hrs by sulforhodamine B assay; format: functional; conditions: read-out: Activity
[20] = Growth inhibition of human MOLT4 cells assessed as cell growth at 10^-6 M incubated for 48 hrs by sulforhodamine B assay; format: functional; conditions: MOLT-4, 48 h, read-out: Activity
[21] = Growth inhibition of human HOP62 cells assessed as cell growth at 10^-6 M incubated for 48 hrs by sulforhodamine B assay; format: functional; conditions: HOP-62, 48 h, read-out: Activity
[22] = Growth inhibition of human COLO205 cells assessed as cell growth at 10^-6 M incubated for 48 hrs by sulforhodamine B assay; format: functional; conditions: COLO 205, 48 h, read-out: Activity; in short: as §2
[23] = Growth inhibition of human OVCAR3 cells assessed as cell growth at 10^-6 M incubated for 48 hrs by sulforhodamine B assay; format: functional; conditions: OVCAR-3, 48 h, read-out: Activity
[24] = Growth inhibition of human MOLT4 cells assessed as cell growth at 10 uM incubated for 48 hrs by sulforhodamine B assay; format: functional; conditions: MOLT-4, 48 h, read-out: Activity
[25] = Growth inhibition of human SF539 cells assessed as cell growth at 10 uM incubated for 48 hrs by sulforhodamine B assay; format: functional; conditions: SF-539, 48 h, read-out: Activity
[26] = target: Albumin (Bos taurus, UniProt P02769); experiment: Binding affinity to bovine serum albumin assessed as red shift in emission intensity up to 20 uM by fluorescence spectroscopic analysis relative to control; format: ADME; conditions: cattle, isolated protein
In short: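 Fluorescence titration of 10 µM BSA in 0.1 M phosphate buffer pH 7.4 with compound at 0–20 µM, diluted from DMSO stocks. Excitation 280 nm, slit 10 nm, 1 cm quartz cell, 300 K. Changes in the 350 nm Trp emission, new bands near 370–373 nm and isoemissive points are read against BSA alone.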

[27] = read-out: LC50 (the source's name)
[28] = read-out: pLC50 (the source's name) (converted)

Chain of Albumin (P02769 whole entry): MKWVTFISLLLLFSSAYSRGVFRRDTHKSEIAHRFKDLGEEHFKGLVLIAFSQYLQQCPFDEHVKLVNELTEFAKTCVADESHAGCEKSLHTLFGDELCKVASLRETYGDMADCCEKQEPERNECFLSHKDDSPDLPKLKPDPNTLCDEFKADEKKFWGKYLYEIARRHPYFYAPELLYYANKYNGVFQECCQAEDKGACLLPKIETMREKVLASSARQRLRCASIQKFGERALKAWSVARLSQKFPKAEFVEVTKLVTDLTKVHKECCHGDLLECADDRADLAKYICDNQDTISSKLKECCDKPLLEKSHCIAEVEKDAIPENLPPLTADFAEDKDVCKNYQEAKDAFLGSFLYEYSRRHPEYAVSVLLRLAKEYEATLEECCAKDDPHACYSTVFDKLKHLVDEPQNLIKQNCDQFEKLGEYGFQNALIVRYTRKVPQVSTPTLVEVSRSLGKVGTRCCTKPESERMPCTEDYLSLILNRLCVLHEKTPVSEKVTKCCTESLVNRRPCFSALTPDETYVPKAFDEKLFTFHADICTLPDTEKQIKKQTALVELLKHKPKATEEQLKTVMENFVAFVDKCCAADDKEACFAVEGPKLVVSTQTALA

| SMILES | growth at 100 µM [1] | GI50 ([2]; read-out: GI50) | CC50 [2, 27] | TGI ([2]; read-out: TGI) | GI50 ([2]; read-out: pGI50 (converted)) | CC50 [2, 28] | TGI ([2]; read-out: pTGI (converted)) | GI50 ([3]; read-out: GI50) | TGI ([3]; read-out: TGI) | GI50 ([3]; read-out: pGI50 (converted)) | TGI ([3]; read-out: pTGI (converted)) | growth at 0.01 µM [4] | growth at 0.1 µM [5] | growth at 100 µM [6] | growth at 100 µM [7] | growth at 0.1 µM [8] | growth at 100 µM [9] | growth at 100 µM [10] | growth at 100 µM [11] | growth at 100 µM [12] | further results |
| --- | --- | --- | --- | --- | --- | --- | --- | --- | --- | --- | --- | --- | --- | --- | --- | --- | --- | --- | --- | --- | --- |
| Fc1ccc(-c2nc(Nc3ccc(-c4nc5ccccc5[nH]4)cc3)nc(N3CCOCC3)n2)cc1 | -28% | 3.24 µM | > 100 µM | > 100 µM | 3.24 µM | > 100 µM | > 100 µM | 1.92 µM | 4.21 µM | 1.91 µM | 4.17 µM | 88% | 99% | -20% | 3% | 91% | -33% | -80% | -90% | -44% | LC50 ([3]; read-out: LC50): 9.23 µM; LC50 ([3]; read-out: pLC50 (converted)): 9.33 µM; growth at 100 µM [13]: -96%; growth at 10 µM [14]: -75.6%; growth at 10 µM [15]: 34.2%; growth at 10 µM [16]: -44.3%; growth at 0.1 µM [17]: 97%; growth at 0.1 µM [18]: 100%; growth at 0.1 µM [19]: 93%; growth at 1 µM [20]: 87%; growth at 1 µM [21]: 90%; growth at 1 µM [22]: 92%; growth at 1 µM [23]: 89%; growth at 10 µM [24]: 1.78%; growth at 10 µM [25]: 0.31%; Activity [26]: 23 nm |
| c1ccc2[nH]c(-c3ccc(Nc4nc(N5CCCCC5)nc(N5CCOCC5)n4)cc3)nc2c1 | -50% | 3.27 µM | > 100 µM | 13.2 µM | 3.24 µM | > 100 µM | 13.2 µM | 1.86 µM | 3.92 µM | 1.86 µM | 3.89 µM | 85% | 95% | -22% | 1% | 100% | -56% | -70% | -95% | -49% | LC50 ([3]; read-out: LC50): 8.27 µM; LC50 ([3]; read-out: pLC50 (converted)): 8.32 µM; growth at 100 µM [13]: -90%; growth at 10 µM [14]: -77.1%; growth at 10 µM [15]: 45.6%; growth at 10 µM [16]: 3.49%; growth at 0.1 µM [17]: 86%; growth at 0.1 µM [18]: 91%; growth at 0.1 µM [19]: 94%; growth at 1 µM [20]: 97%; growth at 1 µM [21]: 90%; growth at 1 µM [22]: 92%; growth at 1 µM [23]: 96%; growth at 10 µM [24]: 13.7%; growth at 10 µM [25]: 7.95%; Activity [26]: 25 nm |
| c1ccc(-c2nc(Nc3ccc(-c4nc5ccccc5[nH]4)cc3)nc(N3CCOCC3)n2)cc1 | -80% | 1.95 µM | 8.25 µM | 4.01 µM | 1.95 µM | 8.32 µM | 3.98 µM | 1.41 µM | 3.13 µM | 1.41 µM | 3.16 µM | 82% | 97% | -56% | -66% | 97% | -69% | -79% | -91% | -61% | LC50 ([3]; read-out: LC50): 6.92 µM; LC50 ([3]; read-out: pLC50 (converted)): 6.92 µM; growth at 100 µM [13]: -100%; growth at 10 µM [14]: -89%; growth at 10 µM [15]: -60.8%; growth at 10 µM [16]: -76.2%; growth at 0.1 µM [17]: 86%; growth at 0.1 µM [18]: 96%; growth at 0.1 µM [19]: 109%; growth at 1 µM [20]: 65%; growth at 1 µM [21]: 89%; growth at 1 µM [22]: 72%; growth at 1 µM [23]: 81%; growth at 10 µM [24]: -37.8%; growth at 10 µM [25]: -76.8%; Activity [26]: 20 nm |
| Clc1ccc(-c2nc(Nc3ccc(-c4nc5ccccc5[nH]4)cc3)nc(N3CCOCC3)n2)cc1 | -13% | 0.666 µM | 5.54 µM | 2.13 µM | 0.661 µM | 5.5 µM | 2.14 µM | 0.305 µM | 1.07 µM | 0.302 µM | 1.07 µM | 79% | 99% | -45% | -15% | 102% | -44% | -35% | -51% | -79% | growth at 100 µM [13]: -48%; growth at 10 µM [14]: -93%; growth at 10 µM [15]: -87.5%; growth at 10 µM [16]: -73.8%; growth at 0.1 µM [17]: 93%; growth at 0.1 µM [18]: 106%; growth at 0.1 µM [19]: 92%; growth at 1 µM [20]: -29%; growth at 1 µM [21]: 72%; growth at 1 µM [22]: 2%; growth at 1 µM [23]: 15%; growth at 10 µM [24]: -91.6%; growth at 10 µM [25]: -92.7%; Activity [26]: 22 nm |
